In brackets after ≈: the same amount, converted by molar mass.
Columns and labels:
[1] = Cytotoxicity against human THP1 cells upto 50 uM treated 3 times per week for 14 days by MTT assay; type: cell-based; conditions: thp-1, 336 h
Staphylococcus aureus [2] = assay: Antimicrobial activity against methicillin-resistant Staphylococcus aureus isolate 8a after 24 hrs by agar plate dilution method; type: functional
Method in brief: (§1)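 Clinical MRSA isolates, from axilla/nasal swabs and identified by mannitol salt agar, Gram stain and coagulase test. […] Inoculum adjusted to McFarland 0.5 in water. Plates incubated 24 h at 37 °C and scored for growth spots. Dilution series quality-controlled with S. aureus NCTC 6571. Combination lines used a 1:1 mixture with oxacillin.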

Staphylococcus aureus [3] = assay: Antimicrobial activity against methicillin-resistant Staphylococcus aureus isolate 22a after 24 hrs by agar plate dilution method; type: functional
Method in brief: (§2)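 Clinical MRSA isolates from axilla/nasal swabs, identified by mannitol salt agar, Gram stain and coagulase test. Agar plate dilution with compound series 0.03–128 µg/mL. Inoculum suspended in water to McFarland 0.5. Incubation 24 h at 37 °C. MIC read as the lowest level without white growth spots. Dilution series quality-controlled with S. aureus NCTC 6571.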

Staphylococcus aureus [4] = assay: Antimicrobial activity against methicillin-resistant Staphylococcus aureus isolate 16a after 24 hrs by agar plate dilution method; type: functional; method in brief: as §2
Staphylococcus aureus [5] = assay: Bactericidal activity against methicillin-resistant Staphylococcus aureus isolate 1a assessed as reduction in colony counts at 32 ug/ml after 8 hrs by pour plate method (reference value: 8.30 +/- 0.442 log10CFU/ml); type: functional
Staphylococcus aureus [6] = assay: Antimicrobial activity against methicillin-resistant Staphylococcus aureus isolate 30a after 24 hrs by agar plate dilution method; type: functional; method in brief: as §2
Staphylococcus aureus [7] = assay: Antimicrobial activity against methicillin-resistant Staphylococcus aureus isolate 13a after 24 hrs by agar plate dilution method; type: functional; method in brief: as §2
Staphylococcus aureus [8] = assay: Antimicrobial activity against methicillin-resistant Staphylococcus aureus isolate 23a after 24 hrs by agar plate dilution method; type: functional; method in brief: as §2
Staphylococcus aureus [9] = assay: Bactericidal activity against methicillin-resistant Staphylococcus aureus isolate 1a assessed as reduction in colony counts at 32 ug/ml after 4 hrs by pour plate method (reference value: 6.14 +/- 0.456 log10CFU/ml); type: functional
Staphylococcus aureus [10] = assay: Bactericidal activity against methicillin-resistant Staphylococcus aureus isolate 1a assessed as reduction in colony counts at 32 ug/ml after 16 hrs by pour plate method (reference value: 12.50 +/- 0.291 log10CFU/ml); type: functional
Staphylococcus aureus [11] = assay: Antimicrobial activity against methicillin-resistant Staphylococcus aureus isolate 5a after 24 hrs by agar plate dilution method; type: functional; method in brief: as §1
Staphylococcus aureus [12] = assay: Antimicrobial activity against methicillin-resistant Staphylococcus aureus isolate 11a after 24 hrs by agar plate dilution method; type: functional; method in brief: as §2
Staphylococcus aureus [13] = assay: Antimicrobial activity against methicillin-resistant Staphylococcus aureus isolate 19a after 24 hrs by agar plate dilution method; type: functional; method in brief: as §2
Staphylococcus aureus [14] = assay: Antimicrobial activity against methicillin-resistant Staphylococcus aureus isolate 18a after 24 hrs by agar plate dilution method; type: functional; method in brief: as §2
Staphylococcus aureus [15] = assay: Antimicrobial activity against methicillin-resistant Staphylococcus aureus isolate 15a after 24 hrs by agar plate dilution method; type: functional; method in brief: as §2
Staphylococcus aureus [16] = assay: Antimicrobial activity against methicillin-resistant Staphylococcus aureus isolate 29a after 24 hrs by agar plate dilution method; type: functional; method in brief: as §2
Staphylococcus aureus [17] = assay: Bactericidal activity against methicillin-resistant Staphylococcus aureus isolate 1a assessed as reduction in colony counts at 32 ug/ml after 24 hrs by pour plate method (reference value: 12.64 +/- 0.224 log10CFU/ml); type: functional
Staphylococcus aureus [18] = assay: Antimicrobial activity against methicillin-resistant Staphylococcus aureus isolate 2a after 24 hrs by agar plate dilution method; type: functional; method in brief: as §2
Staphylococcus aureus [19] = assay: Antimicrobial activity against methicillin-resistant Staphylococcus aureus isolate 6a after 24 hrs by agar plate dilution method; type: functional; method in brief: as §1
Staphylococcus aureus [20] = assay: Antimicrobial activity against methicillin-resistant Staphylococcus aureus isolate 9a after 24 hrs by agar plate dilution method; type: functional; method in brief: as §1
Staphylococcus aureus [21] = assay: Antimicrobial activity against methicillin-resistant Staphylococcus aureus isolate 7a after 24 hrs by agar plate dilution method; type: functional; method in brief: as §1
Staphylococcus aureus [22] = assay: Antimicrobial activity against methicillin-resistant Staphylococcus aureus isolate 26a after 24 hrs by agar plate dilution method; type: functional; method in brief: as §2
Staphylococcus aureus [23] = assay: Antimicrobial activity against methicillin-resistant Staphylococcus aureus isolate 20a after 24 hrs by agar plate dilution method; type: functional; method in brief: as §2
Staphylococcus aureus [24] = assay: Antimicrobial activity against methicillin-resistant Staphylococcus aureus isolate 21a after 24 hrs by agar plate dilution method; type: functional; method in brief: as §2
Staphylococcus aureus [25] = assay: Antimicrobial activity against methicillin-resistant Staphylococcus aureus isolate 25a after 24 hrs by agar plate dilution method; type: functional; method in brief: as §2
Staphylococcus aureus [26] = assay: Antimicrobial activity against methicillin-resistant Staphylococcus aureus isolate 12a after 24 hrs by agar plate dilution method; type: functional; method in brief: as §2
Staphylococcus aureus [27] = assay: Antimicrobial activity against methicillin-resistant Staphylococcus aureus isolate 4a after 24 hrs by agar plate dilution method; type: functional; method in brief: as §2
Staphylococcus aureus [28] = assay: Antimicrobial activity against methicillin-resistant Staphylococcus aureus isolate 3a after 24 hrs by agar plate dilution method; type: functional; method in brief: as §2
Staphylococcus aureus [29] = assay: Antimicrobial activity against methicillin-resistant Staphylococcus aureus isolate 28a after 24 hrs by agar plate dilution method; type: functional; method in brief: as §2
Staphylococcus aureus [30] = assay: Bactericidal activity against methicillin-resistant Staphylococcus aureus isolate 1a assessed as reduction in colony counts at 32 ug/ml after 12 hrs by pour plate method (reference value: 10.12 +/- 0.428 log10CFU/ml); type: functional
Staphylococcus aureus [31] = assay: Bactericidal activity against methicillin-resistant Staphylococcus aureus isolate 1a assessed as reduction in colony counts at 32 ug/ml after 20 hrs by pour plate method (reference value: 12.73 +/- 0.223 log10CFU/ml); type: functional
Staphylococcus aureus [32] = assay: Antimicrobial activity against methicillin-resistant Staphylococcus aureus isolate 1a after 24 hrs by agar plate dilution method; type: functional; method in brief: as §2
Staphylococcus aureus [33] = assay: Antimicrobial activity against methicillin-resistant Staphylococcus aureus isolate 10a after 24 hrs by agar plate dilution method; type: functional; method in brief: as §2
Staphylococcus aureus [34] = assay: Antimicrobial activity against methicillin-resistant Staphylococcus aureus isolate 27a after 24 hrs by agar plate dilution method; type: functional; method in brief: as §2
Staphylococcus aureus [35] = assay: Antimicrobial activity against methicillin-resistant Staphylococcus aureus isolate 17a after 24 hrs by agar plate dilution method; type: functional; method in brief: as §2
Staphylococcus aureus [36] = assay: Antimicrobial activity against methicillin-resistant Staphylococcus aureus isolate 14a after 24 hrs by agar plate dilution method; type: functional; method in brief: as §2
Staphylococcus aureus [37] = assay: Antimicrobial activity against methicillin-resistant Staphylococcus aureus isolate 24a after 24 hrs by agar plate dilution method; type: functional; method in brief: as §2

CCC(=O)OCc1cn(CCn2c([N+](=O)[O-])cnc2C)nn1
Activity [1]: Non-toxic

Cc1ccccc1NCc1cn(CCn2c([N+](=O)[O-])cnc2C)nn1
Activity [1]: Non-toxic

CCCc1cn(CCn2c([N+](=O)[O-])cnc2C)nn1
Activity [1]: Non-toxic

Cc1ncc([N+](=O)[O-])n1CCn1cc(COc2ccc(C(C)C)cc2)nn1
Activity [1]: Non-toxic

Cc1ncc([N+](=O)[O-])n1CCn1cc(C2(O)CCCCC2)nn1
Activity [1]: Non-toxic

Cc1ncc([N+](=O)[O-])n1CCn1cc(COc2ccccc2)nn1
Activity [1]: Non-toxic

Cc1ncc([N+](=O)[O-])n1CCn1cc(CNCCc2ccccc2)nn1
Activity [1]: Non-toxic

Cc1ncc([N+](=O)[O-])n1CCn1cc(CNc2cccc(Cl)c2)nn1
Activity [1]: Non-toxic

Cc1ncc([N+](=O)[O-])n1CCn1cc(CNc2ccccn2)nn1
Activity [1]: Non-toxic

Cc1ncc([N+](=O)[O-])n1CCn1cc(COc2ccccc2C=O)nn1
Activity [1]: Non-toxic

Cc1ncc([N+](=O)[O-])n1CCn1cc(-c2ccccc2)nn1
Activity [1]: Non-toxic

Cc1ncc([N+](=O)[O-])n1CCn1cc(COc2ccccc2Cl)nn1
Activity [1]: Non-toxic

Cc1cccc(OCc2cn(CCn3c([N+](=O)[O-])cnc3C)nn2)c1C
Activity [1]: Non-toxic

Cc1ncc([N+](=O)[O-])n1CCn1cc(COc2ccc([N+](=O)[O-])cc2)nn1
Activity [1]: Non-toxic

Cc1ncc([N+](=O)[O-])n1CCn1cc(CNc2ccccc2F)nn1
Activity [1]: Non-toxic

Cc1ncc([N+](=O)[O-])n1CCn1cc(COc2ccc(C(C)(C)C)cc2)nn1
Activity [1]: Non-toxic

Cc1ncc([N+](=O)[O-])n1CCn1cc(COCc2ccccc2)nn1
Activity [1]: Non-toxic

Cc1onc(-c2ccccc2)c1C(=O)N[C@@H]1C(=O)N2[C@@H]1SC(C)(C)[C@@H]2C(=O)O [OXACILLIN]
MIC (Staphylococcus aureus [2]): > 128 mg/L
MIC (Staphylococcus aureus [3]): 32 mg/L (≈ 79.7 µM)
MIC (Staphylococcus aureus [4]): > 128 mg/L
Activity (Staphylococcus aureus [5]): 7.62 log10CFU/ml
MIC (Staphylococcus aureus [6]): 64 mg/L (≈ 159 µM)
MIC (Staphylococcus aureus [7]): > 128 mg/L
MIC (Staphylococcus aureus [8]): 64 mg/L (≈ 159 µM)
Activity (Staphylococcus aureus [9]): 6.05 log10CFU/ml
Activity (Staphylococcus aureus [10]): 11.2 log10CFU/ml
MIC (Staphylococcus aureus [11]): > 128 mg/L
MIC (Staphylococcus aureus [12]): > 128 mg/L
MIC (Staphylococcus aureus [13]): > 128 mg/L
MIC (Staphylococcus aureus [14]): > 128 mg/L
MIC (Staphylococcus aureus [15]): > 128 mg/L
MIC (Staphylococcus aureus [16]): 32 mg/L (≈ 79.7 µM)
Activity (Staphylococcus aureus [17]): 12.34 log10CFU/ml
MIC (Staphylococcus aureus [18]): > 128 mg/L
MIC (Staphylococcus aureus [19]): > 128 mg/L
MIC (Staphylococcus aureus [20]): > 128 mg/L
MIC (Staphylococcus aureus [21]): > 128 mg/L
MIC (Staphylococcus aureus [22]): 32 mg/L (≈ 79.7 µM)
MIC (Staphylococcus aureus [23]): > 128 mg/L
MIC (Staphylococcus aureus [24]): 64 mg/L (≈ 159 µM)
MIC (Staphylococcus aureus [25]): 64 mg/L (≈ 159 µM)
MIC (Staphylococcus aureus [26]): > 128 mg/L
MIC (Staphylococcus aureus [27]): > 128 mg/L
MIC (Staphylococcus aureus [28]): > 128 mg/L
MIC (Staphylococcus aureus [29]): 128 mg/L (≈ 319 µM)
Activity (Staphylococcus aureus [30]): 8.35 log10CFU/ml
Activity (Staphylococcus aureus [31]): 11.95 log10CFU/ml
MIC (Staphylococcus aureus [32]): > 128 mg/L
MIC (Staphylococcus aureus [33]): > 128 mg/L
MIC (Staphylococcus aureus [34]): 32 mg/L (≈ 79.7 µM)
MIC (Staphylococcus aureus [35]): > 128 mg/L
MIC (Staphylococcus aureus [36]): > 128 mg/L
MIC (Staphylococcus aureus [37]): 16 mg/L (≈ 39.9 µM)

Cc1ncc([N+](=O)[O-])n1CCn1cc(CNc2ccc(F)cc2)nn1
Activity [1]: Non-toxic

Cc1ncc([N+](=O)[O-])n1CCn1cc(CNc2cc(Cl)c(Cl)cc2Cl)nn1
Activity [1]: Non-toxic

Cc1ncc([N+](=O)[O-])n1CCn1cc(CNc2ccccc2)nn1
Activity [1]: Non-toxic

Cc1ncc([N+](=O)[O-])n1CCO [METRONIDAZOLE]
Activity (Staphylococcus aureus [5]): 6.45 log10CFU/ml
Activity (Staphylococcus aureus [9]): 5.91 log10CFU/ml
Activity (Staphylococcus aureus [10]): 8.25 log10CFU/ml
Activity (Staphylococcus aureus [17]): 8.3 log10CFU/ml
Activity (Staphylococcus aureus [30]): 8.01 log10CFU/ml
Activity (Staphylococcus aureus [31]): 8.14 log10CFU/ml

COc1cc(NCc2cn(CCn3c([N+](=O)[O-])cnc3C)nn2)cc(OC)c1
Activity [1]: Non-toxic

Cc1ncc([N+](=O)[O-])n1CCn1cc(CNc2ccc(Br)cc2)nn1
Activity [1]: Non-toxic

Cc1ncc([N+](=O)[O-])n1CCn1cc(COc2ccc(Cl)cc2Cl)nn1
Activity [1]: Non-toxic

Cc1ccccc1OCc1cn(CCn2c([N+](=O)[O-])cnc2C)nn1
Activity [1]: Non-toxic

Cc1ncc([N+](=O)[O-])n1CCn1cc([Si](C)(C)C)nn1
Activity [1]: Non-toxic

Cc1ncc([N+](=O)[O-])n1CCn1cc(CNc2ccccc2Cl)nn1
Activity [1]: Non-toxic

Cc1ncc([N+](=O)[O-])n1CCn1cc(COc2c(C(C)(C)C)cc(C(C)(C)C)cc2C(C)(C)C)nn1
Activity [1]: Non-toxic

Cc1ncc([N+](=O)[O-])n1CCn1cc(COC2CCCCO2)nn1 (stereo unspecified)
Activity [1]: Non-toxic

Cc1ccc(OCc2cn(CCn3c([N+](=O)[O-])cnc3C)nn2)cc1
Activity [1]: Non-toxic

Cc1ncc([N+](=O)[O-])n1CCn1cc(COc2cccc3ccccc23)nn1
Activity [1]: Non-toxic

Cc1ncc([N+](=O)[O-])n1CCn1cc(CNc2cccc(Cl)c2Cl)nn1
Activity [1]: Non-toxic

Cc1ncc([N+](=O)[O-])n1CCn1cc(CNc2cccc(F)c2)nn1
Activity [1]: Non-toxic

Cc1ncc([N+](=O)[O-])n1CCn1cc(CBr)nn1
Activity [1]: Non-toxic

Cc1ncc([N+](=O)[O-])n1CCn1cc(COc2ccc(C=O)cc2)nn1
Activity [1]: Non-toxic

From ChEMBL document CHEMBL3792373, “Anti-methicillin resistant Staphylococcus aureus activity, synergism with oxacillin and molecular docking studies of metronidazole-triazole hybrids” (Eur J Med Chem, 2016)
